High-throughput results as filed in PubChem.
Efflux pump mplx: inhibitors of Candida efflux pumps in yeast, primary screen, S. cerevisiae, Nile Red, multiplex. inhibition, % at 10 µM. AID 485275, 2010. S. cerevisiae Candida pump triplex. actives 0.44% (n = 330,000);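 active = plate passing quality check with inhibition over a set limit, or well fluorescence over plate mean plus 4 SD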;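 also: Nile Red retained in pooled yeast measured as flow cytometry median fluorescence; higher means more Nile Red kept so more efflux inhibition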
T cruzi repl: inhibitors of intracellular T. cruzi growth, primary screen, luminescence, NIH3T3 host cells; actives 1.4% (n = 300,000); AID 1885, 2009; T. cruzi beta-gal in NIH3T3, 90 h; inhibition, % (concentration not given with the values);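 active = mean inhibition across valid replicates above about 55%, limit read from the data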;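 also: signal also drops with host cell toxicity which is not excluded here; higher percent means less beta-gal luminescence so fewer parasites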
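System: mouse NIH/3T3 fibroblasts infected with β-gal-expressing T. cruzi Tulahuen C4 / Input: NIH/3T3 cells, 5,000 per well / Buffer or medium: Low-serum DMEM with 2% FBS / Probe or stimulus: 5000 reporter trypomastigotes per well / Schedule: ≥90 h infection period, 3 h prior cell attachment / Measured by: GalScreen luminescence, 60 min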
AI-2 QS modul: Vibrio harveyi AI-2 quorum sensing modulators, primary screen, JMH597 strain, luminescence/OD600 ratio; actives 0.4% (n = 300,000); Vibrio harveyi JMH597 AI-2 luminescence/OD600 ratio, 9 h; stronger effect = lower value; strain lacks LuxN and CqsS sensors; 0 = neutral-control median; AID 2094, 2009; activity change, % at 7.5 µM; in the data active = activity change below about -75%, passing the limit was not always enough;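 also: luminescence divided by OD600 gain over 9 h not by final OD600 alone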
HDAC3 inhib: HDAC3 deacetylase inhibitors, primary screen, biochemical, fluorescence, cell-free homogeneous. recombinant HDAC3, fluorogenic peptide/trypsin coupled. inhibition, % at 8.3 µM. actives 0.15% (n = 320,000). AID 2718, 2010; in the data active = inhibition above about 26%, passing the limit was not always enough
Target sequence (O15379 whole entry, looked up): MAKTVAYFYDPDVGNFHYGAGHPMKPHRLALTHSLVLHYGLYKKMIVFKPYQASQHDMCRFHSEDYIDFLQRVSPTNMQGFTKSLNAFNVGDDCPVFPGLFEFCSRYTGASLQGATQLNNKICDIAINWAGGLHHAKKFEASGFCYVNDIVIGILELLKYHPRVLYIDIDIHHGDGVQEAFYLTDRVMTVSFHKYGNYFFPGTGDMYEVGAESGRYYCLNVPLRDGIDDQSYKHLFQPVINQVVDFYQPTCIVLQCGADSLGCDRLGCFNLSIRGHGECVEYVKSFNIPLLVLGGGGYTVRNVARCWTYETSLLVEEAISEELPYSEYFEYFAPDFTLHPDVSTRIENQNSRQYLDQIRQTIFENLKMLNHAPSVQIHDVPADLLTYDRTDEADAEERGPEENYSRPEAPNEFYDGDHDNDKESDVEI
PolyA inhibitor: polyadenylation inhibitors in yeast reporter cells, primary screen, luminescence, S. cerevisiae; S. cerevisiae SKY197-pL101 polyadenylation reporter, beta-gal luminescence; efflux-impaired pdr1/pdr3 knockout yeast; score 100 = 6 SD above DMSO; activity score, % at 12 µM; actives 0.02% (n = 300,000);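 active = lowest replicate activity score at least 50, where 100 means six control SD above control mean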;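 also: yeast exposed to compound for 9 h at 30 °C; higher score means more reporter readthrough which indicates perturbed polyadenylation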
Yeast cmpd fluor: counter-screen for efflux pump inhibitors: compound fluorescence; shares compounds with Efflux pump mplx; S. cerevisiae AD/pABC3, flow cytometry; fluorescence ratio to DMSO, % at 10 µM; actives 4% (n = 1,700); AID 588517;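 active = fluorescence ratio to DMSO above its plate's cutoff, the plate mean ratio plus 5 SD, cut at about 210% in these data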;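 also: unstained yeast with no Nile Red so the signal is compound autofluorescence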
Mdr1 pump inh: inhibitors of Candida albicans Mdr1 efflux, confirmation, flow cytometry, singleplex, Cherry Pick1 set; inhibition, % at 10 µM; shares compounds with Efflux pump mplx; actives 1% (n = 1,700); S. cerevisiae AD/CaMDR1, Nile Red efflux; AID 588518, 2011; in the data active = inhibition above about 26%;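 also: higher means more Nile Red retained so more efflux inhibition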
CaCdr2 efflux inh: inhibitors of Candida albicans Cdr2 efflux pump, confirmation, S. cerevisiae AD/CaCDR2, flow cytometry, cherry pick 1, singleplex. shares compounds with Efflux pump mplx. Nile Red retention. Nile Red retention ratio vs DMSO, % at 10 µM. actives 4% (n = 1,700). AID 588520, 2011; in the data active = Nile Red retention ratio vs DMSO above about 190%;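 also: higher ratio means more blocking of Cdr2 efflux of the dye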
CaCdr1 efflux inh: inhibitors of Candida albicans Cdr1 efflux pump, confirmation, S. cerevisiae AD/CaCDR1, flow cytometry, cherry pick 1, singleplex; shares compounds with Efflux pump mplx; Nile Red efflux; inhibition, % at 10 µM; actives 1% (n = 1,700); AID 588522, 2011;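 active = inhibition above the screen-wide mean plus twice its standard deviation, cut at about 32% in these data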
Each line names hits and unclear results; the compound was inactive in the other large screens (follow-up assays come after a bar, where shown). Sampled rows, rich in hits. Any-hit rate of the full collection: about 2.2%.

O=C(COc1ccc2ccccc2c1)NNC(=O)c1cnccn1	PolyA inhibitor inconclusive
O=[N+]([O-])c1ccc(NCc2ccccc2)nc1	Efflux pump mplx 38 | Yeast cmpd fluor inactive | Mdr1 pump inh inactive | CaCdr2 efflux inh inactive | CaCdr1 efflux inh inactive
Cc1sc(NC(=O)CSc2nnc(N)s2)c(C#N)c1C	none
Cc1ccc(C(=O)n2nc(-c3ccccc3)nc2NCc2ccco2)cc1	none
CN1C(=O)/C(=C/c2ccc(C(F)(F)F)cc2)Sc2ccc(C(=O)N3CCN(c4ccccn4)CC3)cc21	Efflux pump mplx 0.7 | Yeast cmpd fluor inactive | Mdr1 pump inh inactive | CaCdr2 efflux inh inactive | CaCdr1 efflux inh inactive
Cc1ccc(NC(=S)NN(C)c2nc(C)cnc2C)cc1	Efflux pump mplx 9.6 | Yeast cmpd fluor inactive | Mdr1 pump inh inactive | CaCdr2 efflux inh inactive | CaCdr1 efflux inh inactive
O=C(CN(c1ccc(Cl)c(C(F)(F)F)c1)S(=O)(=O)c1ccccc1)N1CCOCC1	Efflux pump mplx 0.7 | Yeast cmpd fluor inactive | Mdr1 pump inh inactive | CaCdr2 efflux inh inactive | CaCdr1 efflux inh inactive
O=c1c2ccccc2nnn1Cc1ccccn1	Efflux pump mplx 8.2 | Yeast cmpd fluor inactive | Mdr1 pump inh inactive | CaCdr2 efflux inh inactive | CaCdr1 efflux inh inactive
O=C(C[n+]1cc(-c2ccc(Cl)c(Cl)c2)n2c1CCC2)N1c2ccccc2Sc2ccccc21	Efflux pump mplx 4.3, T cruzi repl 55 | Yeast cmpd fluor inactive | Mdr1 pump inh inactive | CaCdr2 efflux inh inactive | CaCdr1 efflux inh inactive
CCC1CCCCN1C(=O)c1cc2c(=O)n3cccc(C)c3nc2s1 (configuration not stated)	Efflux pump mplx 1.7 (no result: AI-2 QS modul) | Yeast cmpd fluor inactive | Mdr1 pump inh inactive | CaCdr2 efflux inh inactive | CaCdr1 efflux inh inactive
O=S(=O)(NCC(c1ccc2c(c1)OCO2)N1CCOCC1)c1ccc(Cl)cc1 (configuration not stated)	none
CCOc1ccc(CNCCCSc2ncccn2)cc1OC	none
CCCCCCn1c(-c2cccs2)n[nH]c1=S	none
O=[N+]([O-])c1ccc(Nc2nccc(Cl)n2)cc1	none
CCn1c(SCC(=O)N2c3ccccc3CCc3ccccc32)nc2c1c(=O)n(C)c(=O)n2C	none
Cc1ccccc1OCc1nc2ccccc2c(=O)n1/N=C/c1c[nH]c2ccccc12	none
CCOC(=O)CC(=O)c1cc(OC)c(OC)c(OC)c1	Efflux pump mplx 0.8 | Yeast cmpd fluor inactive | Mdr1 pump inh inactive | CaCdr2 efflux inh inactive | CaCdr1 efflux inh inactive
Cc1cc(NC(=O)CSCC(=O)Nc2cc(Cl)ccc2N2CCN(C)CC2)no1	none (no result: T cruzi repl, AI-2 QS modul, PolyA inhibitor)
CCC(=O)N(Cc1ccc(C)cc1)Cc1cc2cc3c(cc2[nH]c1=O)OCO3	Efflux pump mplx 11 | Yeast cmpd fluor inactive | Mdr1 pump inh inactive | CaCdr2 efflux inh inactive | CaCdr1 efflux inh inactive
COc1ccc(N2CCN(Cc3nc4c(c(=O)[nH]c(=O)n4C)n3CCCc3ccccc3)CC2)cc1	Efflux pump mplx 14 | Yeast cmpd fluor inactive | Mdr1 pump inh inactive | CaCdr2 efflux inh inactive | CaCdr1 efflux inh inactive
Cn1cc(/C=C/c2cc[n+](C)cc2)c2cc(Cl)ccc21	Efflux pump mplx 5.9 | Yeast cmpd fluor 735 | Mdr1 pump inh inactive | CaCdr2 efflux inh inactive | CaCdr1 efflux inh inactive
OC1(C#CCN2CCCC2)CCCCC1	none
Cc1nc2ccc([N+](=O)[O-])cc2c(=O)n1Cc1ccc([N+](=O)[O-])cc1	none
O=C(c1cn(-c2ccccc2)nc1-c1ccc(F)cc1)N1CCCCC1	Efflux pump mplx 11 | Yeast cmpd fluor inactive | Mdr1 pump inh inactive | CaCdr2 efflux inh inactive | CaCdr1 efflux inh inactive
O=C1NC(Cc2ccc(O)cc2)c2nc3ccc(Cl)cc3c(=O)n2-c2ccc(Cl)cc21 (configuration not stated)	none (no result: T cruzi repl, AI-2 QS modul, PolyA inhibitor)
Cc1ccc(-c2c[n+](Cc3ccc(Cl)c(Cl)c3)c3n2CCC3)cc1	Efflux pump mplx 18 | Yeast cmpd fluor inactive | Mdr1 pump inh inactive | CaCdr2 efflux inh inactive | CaCdr1 efflux inh inactive
C/C=C(\C)CN1CCC(n2nccc2NC(=O)c2ccc3c(c2)OCO3)CC1	none
Cc1ccc(NC(=O)C[n+]2cc(-c3ccc(C)cc3)n3c2CCC3)cc1	none (no result: T cruzi repl) | Yeast cmpd fluor inactive | Mdr1 pump inh inactive | CaCdr2 efflux inh inactive | CaCdr1 efflux inh inactive
NC(=O)C1CCN(C(=O)CNC(=O)c2ccc(F)cc2)CC1	none (no result: T cruzi repl, AI-2 QS modul, HDAC3 inhib, PolyA inhibitor)
COc1cccc(-c2sc3ccc(OC)cc3c2-c2ccc(OCCN(C)C)cc2)c1	Efflux pump mplx 187 (no result: T cruzi repl, AI-2 QS modul, PolyA inhibitor) | Yeast cmpd fluor inactive | Mdr1 pump inh inactive | CaCdr2 efflux inh 228 | CaCdr1 efflux inh inactive
COc1ccc(NC(=O)CCCn2cc([N+](=O)[O-])cn2)cc1	none
Cn1c(=O)c2c(SCC(=O)NCC3CCCO3)nc(-c3ccccc3Cl)nc2n(C)c1=O (configuration not stated)	Efflux pump mplx 0.8 | Yeast cmpd fluor inactive | Mdr1 pump inh inactive | CaCdr2 efflux inh inactive | CaCdr1 efflux inh inactive
Cc1ccc(N=c2c([N+](=O)[O-])nn(-c3ccc4c(c3)OCCO4)n2O)cc1F	T cruzi repl inconclusive
CC1CC(C)CN(CCCNC(=O)CN2C(=O)CSc3ccc(S(=O)(=O)N4CCCCC4)cc32)C1 (configuration not stated)	Efflux pump mplx 0.6 | Yeast cmpd fluor inactive | Mdr1 pump inh inactive | CaCdr2 efflux inh inactive | CaCdr1 efflux inh inactive
COc1ccc([N+](=O)[O-])cc1NC(=O)C(C)OC(=O)CSC(C)C(=O)Nc1cc(C)on1 (configuration not stated)	none
COc1ccccc1N(Cc1ccccc1)S(=O)(=O)c1cccc(C(=O)Nc2ccccn2)c1	PolyA inhibitor inconclusive
O=C(CCC(=O)OCCCC(F)(F)C(F)(F)F)NC1CCCCC1	Efflux pump mplx 1.4 | Yeast cmpd fluor inactive | Mdr1 pump inh inactive | CaCdr2 efflux inh inactive | CaCdr1 efflux inh inactive
Cn1nc([N+](=O)[O-])nc1Sc1ccc(Cl)cc1	Efflux pump mplx 0.8, T cruzi repl 69 | Yeast cmpd fluor inactive | Mdr1 pump inh inactive | CaCdr2 efflux inh inactive | CaCdr1 efflux inh inactive
